In ChEMBL document CHEMBL5029176, “Targeting Oncogenic Src Homology 2 Domain-Containing Phosphatase 2 (SHP2) by Inhibiting Its Protein-Protein Interactions” (J Med Chem, 2021):
Active and inactive are the calls of the source. The rule behind the calls is not given here. Where a SMILES comes first, the peptide text is derived from it.

How the values were obtained:
[1] = Stability in human serum assessed as degradation after 24 hrs by HPLC analysis; assay type: ADME, cell-free; settings: read-out: Drug degradation
In short: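 Peptide stock in DMSO (5 mg/mL), 20 μL added to 1 mL 25 mM HEPES pH 7.6 plus 250 μL human serum at 37 °C; aliquots taken over 24 h, quenched in ethanol on ice, centrifuged, supernatant analysed by HPLC and HPLC-MS; peptide-buffer-ethanol controls run in parallel.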

[2] = Stability in DMEM buffer after 3 days by HPLC analysis; assay type: physicochemical; settings: 72 h, time 3 day
In short: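 Same set-up as serum test but in DMEM, followed 72 h at 37 °C; monitored by HPLC with 5–50% B over 20 min.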

Homo sapiens [3] = species on record: Homo sapiens; assay: Activation of human His-tagged SHP2 A27S mutant expressed in Escherichia coli (DE3) Rosetta2 competent cells using p-nitrophenyl phosphate as substrate at 10 uM measured after 30 mins
In short: (§1)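 Recombinant full-length SHP2 (wild type or mutant), His-tagged, Ni-NTA then anion-exchange and gel-filtration purified; 20 pmol in 200 μL buffer with 20 mM p-nitrophenyl phosphate, basal or stimulated with bisphosphorylated BTAM peptide; 30 min at 30 °C; phosphate release read at 405 nm; three replicates.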

Homo sapiens [4] = species on record: Homo sapiens; assay: Activation of human His-tagged SHP2 D61H mutant expressed in Escherichia coli (DE3) Rosetta2 competent cells using p-nitrophenyl phosphate as substrate at 10 uM measured after 30 mins; in short: as §1
Homo sapiens [5] = species on record: Homo sapiens; assay: Activation of human His-tagged SHP2 E76V mutant expressed in Escherichia coli (DE3) Rosetta2 competent cells using p-nitrophenyl phosphate as substrate at 10 uM measured after 30 mins; in short: as §1
Homo sapiens [6] = species on record: Homo sapiens; assay: Activation of human His-tagged SHP2 F71I mutant expressed in Escherichia coli (DE3) Rosetta2 competent cells using p-nitrophenyl phosphate as substrate at 10 uM measured after 30 mins; in short: as §1
[7] = test system: T1, Tyrosine-protein phosphatase non-receptor type 11 (Homo sapiens), Q06124 [E76K]; assay: Activation of human His-tagged SHP2 E76K mutant expressed in Escherichia coli (DE3) Rosetta2 competent cells using p-nitrophenyl phosphate as substrate at 10 uM measured after 30 mins; in short: as §1
T1 sequence (whole entry): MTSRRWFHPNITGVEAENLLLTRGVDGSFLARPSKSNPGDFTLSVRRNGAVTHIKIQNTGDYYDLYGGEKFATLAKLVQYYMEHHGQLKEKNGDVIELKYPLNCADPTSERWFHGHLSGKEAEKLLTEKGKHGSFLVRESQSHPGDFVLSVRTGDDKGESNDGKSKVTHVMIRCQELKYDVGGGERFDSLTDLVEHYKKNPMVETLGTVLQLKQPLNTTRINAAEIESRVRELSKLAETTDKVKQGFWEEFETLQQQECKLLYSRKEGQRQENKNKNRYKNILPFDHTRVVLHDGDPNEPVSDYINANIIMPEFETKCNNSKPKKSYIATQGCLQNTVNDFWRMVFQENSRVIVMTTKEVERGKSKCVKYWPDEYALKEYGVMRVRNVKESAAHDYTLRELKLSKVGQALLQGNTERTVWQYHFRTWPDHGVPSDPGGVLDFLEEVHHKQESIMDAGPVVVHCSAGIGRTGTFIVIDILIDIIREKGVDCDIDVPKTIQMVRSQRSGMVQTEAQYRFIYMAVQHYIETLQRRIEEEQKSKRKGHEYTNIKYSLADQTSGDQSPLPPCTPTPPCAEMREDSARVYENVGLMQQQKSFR

Danio rerio [8] = species on record: Danio rerio; assay: Reversal of Shp2a-D61G-induced gastrulation defect in Zebrafish assessed as reduction in major/minor axis ratios by stereomicroscopic analysis; assay type: functional, organism-based; settings: dose 0.3-5 µM
In short: (§2)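 One-cell zebrafish embryos microinjected (~1 nL) with 120 ng/μL mRNA for GFP-2A-Shp2-D61G or wild-type Shp2, with or without peptide at final 0.3, 3 or 5 μM (assuming ~500 nL embryo volume); GFP-expressing embryos selected, imaged laterally at 11 hpf by stereomicroscope; ovality as long/short axis ratio; survival followed through development; non-injected embryos as control.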

Danio rerio [9] = species on record: Danio rerio; assay: Reversal of Shp2a-D61G-induced phenotypic defect in Zebrafish at 5 uM by stereomicroscopic analysis; assay type: functional, organism-based; in short: as §2
Danio rerio [10] = species on record: Danio rerio; assay: Induction of phenotypic defect in Zebrafish injected with wild type Shp2a at 3 uM measured after 11 hrs post fertilization by stereomicroscopic analysis; assay type: organism-based; settings: in vivo
In short: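 Wild-type Shp2 mRNA (120 ng/μL) co-injected with peptide at final 3 μM into one-cell zebrafish embryos; GFP-positive embryos imaged laterally at 11 hpf by stereomicroscope; shape scored as long/short axis ratio.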

Danio rerio [11] = species on record: Danio rerio; assay: Improvement in survival of Shp2a-D61G-injected Zebrafish embryos at 0.3 to 5 uM after 11 hrs post fertilization by stereomicroscopic analysis; assay type: functional, organism-based; settings: Embryo, dose 0.3-5 µM; in short: as §2
Danio rerio [12] = species on record: Danio rerio; assay: Improvement in survival of wild type Shp2a-injected Zebrafish embryos at 3 uM after 11 hrs post fertilization by stereomicroscopic analysis; assay type: functional, organism-based; settings: Embryo; in short: as §2
[13] = Stability in human serum assessed as degradation after 3 hrs by HPLC analysis; assay type: ADME, cell-free; settings: read-out: Drug degradation
In short: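 Peptide DMSO stock (5 mg/mL) added to 25 mM HEPES pH 7.6 with human serum (1 mL buffer + 250 μL serum) at 37 °C; followed 24 h. Aliquots withdrawn at fixed intervals, quenched in absolute ethanol, 15 min on ice, centrifuged; supernatant analysed by HPLC and HPLC-MS. Peptide/buffer/ethanol samples run in parallel.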

| SMILES | metabolised at 24 h [1] [%] | Stability [2] | Activity (Homo sapiens [3]) | Activity (Homo sapiens [4]) | Activity (Homo sapiens [5]) | Activity (Homo sapiens [6]) | Activity [7] | Activity (Danio rerio [8]) | Activity (Danio rerio [9]) | Activity (Danio rerio [10]) | Activity (Danio rerio [11]) | Activity (Danio rerio [12]) | metabolised at 3 h [13] [%] |
| --- | --- | --- | --- | --- | --- | --- | --- | --- | --- | --- | --- | --- | --- |
| CC[C@H](C)[C@H](NC(=O)[C@H](Cc1ccc(OP(=O)(O)O)cc1)NC(=O)[C@H](CC(N)=O)NC(=O)[C@H](CC(C)C)NC(C)=O)C(=O)N[C@@H](CC(=O)O)C(=O)N[C@@H](CC(C)C)C(=O)N[C@@H](CC(=O)O)C(=O)N[C@@H](Cc1c[nH]c2ccccc12)C(N)=O | < 50 |  |  |  |  |  |  |  |  |  |  |  |  |
| CC[C@H](C)[C@H](NC(=O)[C@H](Cc1ccc(C(F)(F)P(=O)(O)O)cc1)NC(=O)[C@H](CC(N)=O)NC(=O)[C@H](CC(C)C)NC(=O)CNC(C)=O)C(=O)N[C@@H](CC(=O)O)C(=O)N[C@@H](CC(C)C)C(=O)N[C@@H](CC(=O)O)C(=O)N[C@@H](Cc1c[nH]c2ccccc12)C(N)=O | < 50 | Stable | inactive | inactive | inactive | inactive | inactive | Dose-Dependent Effect | Active | Non-Toxic | Dose-Dependent Effect | inactive |  |
| CC[C@H](C)[C@H](NC(=O)[C@H](C)NC(=O)[C@H](CCCCN)NC(=O)CNC(=O)[C@H](Cc1ccc(O)cc1)NC(=O)[C@H](Cc1ccc(O)cc1)NC(=O)[C@H](CCCCN)NC(=O)[C@H](Cc1ccccc1)NC(=O)[C@@H](N)Cc1c[nH]c2ccccc12)C(=O)N[C@@H](Cc1ccc(O)cc1)C(=O)O (H-WFKYYGKAIY-OH) |  |  |  |  |  |  |  |  |  |  |  |  | 100 |
